The text below walks through data of article PMC7446891 (Bioorganic & medicinal chemistry, 2020).

The structures appear in SMILES notation.

The target of this experiment is EphA2 (Homo sapiens, UniProt P29317). Briefly: EphA2 activation. It counts as cell-based. Conditions: 2 μM in 0.1% DMSO, 1hr, U251 EphA2 cells, vs DMSO control. An outline of the steps: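 EphA2-overexpressing U251 cells were seeded at 100,000/well, grown 24 h, then given 2 μM test compound in 0.1% DMSO (1 hr per legend; methods text gives 30 min), with 0.1% DMSO vehicle. Cells were lysed 20 min in modified RIPA (pH 7.4, vanadate, NaF, protease inhibitors), immunoprecipitated, then blotted for pEphA/B (1:500) and EphA2 (1:1000), HRP anti-rabbit, chemiluminescence. Bands were quantified by densitometry, 3 experiments, unpaired t-test vs DMSO.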
Chain of EphA2 (P29317 24-976): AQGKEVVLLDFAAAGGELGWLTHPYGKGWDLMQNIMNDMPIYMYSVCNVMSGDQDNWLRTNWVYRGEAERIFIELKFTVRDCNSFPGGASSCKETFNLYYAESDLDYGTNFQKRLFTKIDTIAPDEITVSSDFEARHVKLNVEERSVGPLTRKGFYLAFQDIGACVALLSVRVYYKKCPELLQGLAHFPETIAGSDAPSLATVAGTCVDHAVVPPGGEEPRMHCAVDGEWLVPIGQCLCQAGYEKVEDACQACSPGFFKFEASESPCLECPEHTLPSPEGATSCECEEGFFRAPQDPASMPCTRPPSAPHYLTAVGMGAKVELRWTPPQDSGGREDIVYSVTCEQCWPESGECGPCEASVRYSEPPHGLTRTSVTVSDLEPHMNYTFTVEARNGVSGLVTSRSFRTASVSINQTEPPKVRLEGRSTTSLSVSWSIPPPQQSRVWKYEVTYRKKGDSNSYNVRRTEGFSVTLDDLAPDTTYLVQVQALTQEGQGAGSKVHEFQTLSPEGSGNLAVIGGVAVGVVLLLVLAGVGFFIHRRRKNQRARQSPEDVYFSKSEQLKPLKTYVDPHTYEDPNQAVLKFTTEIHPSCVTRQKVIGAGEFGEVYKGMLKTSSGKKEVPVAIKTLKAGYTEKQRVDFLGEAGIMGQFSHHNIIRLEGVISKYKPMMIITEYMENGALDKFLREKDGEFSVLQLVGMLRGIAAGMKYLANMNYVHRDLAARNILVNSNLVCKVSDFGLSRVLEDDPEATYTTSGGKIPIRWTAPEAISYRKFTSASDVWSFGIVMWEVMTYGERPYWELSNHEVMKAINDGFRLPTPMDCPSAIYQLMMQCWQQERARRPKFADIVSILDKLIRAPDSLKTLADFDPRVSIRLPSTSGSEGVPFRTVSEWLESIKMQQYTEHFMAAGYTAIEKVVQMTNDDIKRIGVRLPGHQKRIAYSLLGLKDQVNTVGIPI
In the case of `COc1cc2nc(N3CCN(C(=O)Oc4ccc(C(C)(C)c5ccc(OC(=O)N6CCN(c7nc(N)c8cc(OC)c(OC)cc8n7)CC6)cc5)cc4)CC3)nc(N)c2cc1OC` [Compound 3e, propane-2,2-diylbis(4,1-phenylene)bis(4-(4-amino-6,7-dimethoxyquinazolin-2-yl)piperazine-1-carb oxylate)], the “EphA2 phosphorylation (pEphA/B vs total EphA2)” value was “better activity to induce EphA2 phosphorylation”.
The value for `COc1cc2nc(N3CCN(C(=O)c4cccc(NC(=O)OCCOCCOCCOC(=O)Nc5cccc(C(=O)N6CCN(c7nc(N)c8cc(OC)c(OC)cc8n7)CC6)c5)c4)CC3)nc(N)c2cc1OC` [Compound 7bg, (ethane-1,2-diylbis(oxy))bis(ethane-2,1-diyl)bis((3-(4-(4-amino-6,7-dimethoxyquinazolin-2-yl)piperazine-1-carbonyl)phenyl)carbamate)] was “statistical significance compared to control”; that for `COc1cc2nc(N3CCN(C(=O)OCCOC(=O)N4CCN(c5nc(N)c6cc(OC)c(OC)cc6n5)CC4)CC3)nc(N)c2cc1OC` [Compound 3d, ethane-1,2-diyl bis(4-(4-amino-6,7-dimethoxyquinazolin-2-yl)piperazine-1-carboxylate)] was “did not show clear EphA2 activation”.
